Screening data: PubChem, several laboratories
WT yeast gro inh = growth inhibition of WT yeast, mitochondrial fusion screen | mitochondrial fusion phenotypic screen, WT strain | inhibition, % at 10 µM | actives 2.1% (n = 190,000) | AID 1362; in the data active = inhibition above about 58%; tested in S. cerevisiae
EBV gp42 block = EBV gp42 inhibition | Q1HVG2 | Fluorescence polarization binding assay, mP read-out | inhibition, % (tested at 21.74 µM) | actives 0.42% (n = 220,000); in the data active = inhibition above about 50%
Target sequence (Q1HVG2 whole entry, looked up): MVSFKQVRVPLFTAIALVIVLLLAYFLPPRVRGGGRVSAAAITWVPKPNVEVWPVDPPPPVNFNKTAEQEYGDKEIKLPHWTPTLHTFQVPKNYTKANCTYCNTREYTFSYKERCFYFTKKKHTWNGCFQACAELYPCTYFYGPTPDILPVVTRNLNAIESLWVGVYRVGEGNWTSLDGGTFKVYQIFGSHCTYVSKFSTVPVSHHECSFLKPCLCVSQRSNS
RBBP9 inhibitor = human RBBP9 hydrolase inhibition. actives 0.2% (n = 220,000). O75884. inhibition, % at 7.94 µM. recombinant RBBP9, FP-Rh probe fluorescence polarization;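 active = inhibition above the campaign mean of all tested compounds plus 3 SD, cut at about 14% in these data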
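Controls: DMSO-treated enzyme wells and wells lacking RBBP9 | Material: RBBP9 protein | Technique: Fluorescence polarization | Replication: Single well per compound, no replicates | Buffer or medium: Tris-NaCl-Pluronic buffer, pH 8.0 | Timing: 30 min compound preincubation, 45 min probe labeling, 25 °C | Read-out basis: Percent inhibition from mP, scaled between DMSO and no-protein wells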
14-3-3 Bad PPI = disrupts binding of bovine 14-3-3 zeta to phospho-Bad peptide | P63103 | TR-FRET 14-3-3zeta/Dy647-pBad peptide displacement, 1 h | inhibition, % at 21.7 µM | actives 0.71% (n = 220,000) | AID 781;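 active = inhibition above about 70%, limit read from the data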
Target sequence (P63103 whole entry, looked up): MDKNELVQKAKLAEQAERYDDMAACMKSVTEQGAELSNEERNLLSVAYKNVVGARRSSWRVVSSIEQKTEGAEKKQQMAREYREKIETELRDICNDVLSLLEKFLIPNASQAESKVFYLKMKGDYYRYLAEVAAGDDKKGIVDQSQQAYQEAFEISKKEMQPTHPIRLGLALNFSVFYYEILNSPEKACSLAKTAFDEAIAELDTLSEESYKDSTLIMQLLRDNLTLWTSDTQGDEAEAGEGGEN
eIF4E 4G PPI = eIF4E/eIF4G interaction inhibition in translation initiation. P63073+Q04637. inhibition, % at 21.7 µM. TR-FRET eIF4E-eIF4GI(517-606) binding, 2 h. actives 0.37% (n = 220,000)
p47phox inh = p47phox (human) inhibition; p47phox/p22phox peptide binding, fluorescence polarization, 2 h; inhibition, % at 24.7 µM; actives 0.53% (n = 220,000); AID 1274
Numbers stand for hits; [ ] = dose if it differs, or a comment. Shown are actives, neighbours in structure and some others; about 3.7% of the full set was active somewhere.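 The calls were made as follows, unless noted: active = inhibition above about 30% (limit read from the data); inactive = the rest.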

Screening Cc1ccc(NC(=S)NNC(=S)NC2CCCCC2)cc1 returned WT yeast gro inh inactive, EBV gp42 block inactive, RBBP9 inhibitor inactive, 14-3-3 Bad PPI inactive, eIF4E 4G PPI inactive and p47phox inh inactive.
`O=C(NCc1cccnc1)c1cc2nc(-c3cccs3)cc(C(F)(F)Cl)n2n1` gave WT yeast gro inh inactive, EBV gp42 block inactive, RBBP9 inhibitor inactive, 14-3-3 Bad PPI inactive, eIF4E 4G PPI inactive and p47phox inh inactive.
`Cc1cc(C(=O)N2CCc3c([nH]c4ccccc34)C2c2cccc(Cl)c2)nn1C` (configuration not stated) gave WT yeast gro inh 61.0, EBV gp42 block inactive, RBBP9 inhibitor inactive, 14-3-3 Bad PPI inactive, eIF4E 4G PPI inactive and p47phox inh inactive.
Screening S=C(NCc1ccncc1)Nc1cccc(Cl)c1 returned WT yeast gro inh inactive, EBV gp42 block inactive, RBBP9 inhibitor inactive, 14-3-3 Bad PPI inactive, eIF4E 4G PPI inactive and p47phox inh inactive.
For CC(=O)Nc1ccc(C(=O)OCc2ccc(Br)cc2)cc1 the results were WT yeast gro inh 69.3, EBV gp42 block inactive, RBBP9 inhibitor inactive, 14-3-3 Bad PPI inactive, eIF4E 4G PPI inactive and p47phox inh inactive.
For O=C1NC2(CCSC2)C(=O)N1CC(=O)N(Cc1ccccc1)C1CCS(=O)(=O)C1 (configuration not stated) the results were EBV gp42 block inactive, RBBP9 inhibitor inactive, 14-3-3 Bad PPI inactive, eIF4E 4G PPI inactive and p47phox inh inactive.
For CC(C)N(Cc1nc(-c2ccccc2)no1)C(=O)COc1ccccc1 the results were WT yeast gro inh inactive, EBV gp42 block inactive, RBBP9 inhibitor inactive, 14-3-3 Bad PPI inactive, eIF4E 4G PPI 62 and p47phox inh inactive.
Screening COc1ccc2cnn(-c3ccc(OC(F)(F)F)cc3)c(=O)c2c1OC returned EBV gp42 block inactive, RBBP9 inhibitor inactive, 14-3-3 Bad PPI inactive, eIF4E 4G PPI inactive and p47phox inh inactive.
`COc1cccc(OC)c1OCC(O)CN1CCN(c2ccccc2)CC1` (configuration not stated) gave WT yeast gro inh inactive, EBV gp42 block inactive, RBBP9 inhibitor inactive, 14-3-3 Bad PPI 72, eIF4E 4G PPI inactive and p47phox inh inactive.
Screening CCc1nc(Nc2ccc3c(c2)OCCO3)c2oc3ccccc3c2n1 returned WT yeast gro inh inactive, EBV gp42 block inactive, RBBP9 inhibitor inactive, 14-3-3 Bad PPI 86.3, eIF4E 4G PPI inactive and p47phox inh inactive.
Cc1ccc(CNC(=O)CNC(=S)N(Cc2ccccc2)Cc2ccccc2F)cc1 was read as WT yeast gro inh 74, EBV gp42 block inactive, RBBP9 inhibitor inactive, 14-3-3 Bad PPI inactive, eIF4E 4G PPI inactive and p47phox inh inactive.
c1ccc2c(c1)SCc1nnc(-c3ccncc3)n1-2 was read as EBV gp42 block inactive, RBBP9 inhibitor inactive, 14-3-3 Bad PPI inactive, eIF4E 4G PPI inactive and p47phox inh inactive.
Screening COc1cc(OC)nc(-n2ncc(Br)c(Br)c2=O)n1 returned WT yeast gro inh inactive, EBV gp42 block inactive, RBBP9 inhibitor inactive, 14-3-3 Bad PPI inactive, eIF4E 4G PPI inactive and p47phox inh inactive.
Screening Cc1ccc(-n2nnnc2C(Cl)c2nnnn2-c2ccc(C)cc2)cc1 returned WT yeast gro inh 74, EBV gp42 block inactive, RBBP9 inhibitor inactive, 14-3-3 Bad PPI inactive, eIF4E 4G PPI inactive and p47phox inh inactive.
For Cc1cc(C)n(-c2nnc3c4ccccc4n(C)c3n2)n1 the results were EBV gp42 block inactive, RBBP9 inhibitor inactive, 14-3-3 Bad PPI inactive, eIF4E 4G PPI inactive and p47phox inh inactive.
Screening CCCCCCCCCCCCCCCC[n+]1ccc(C(N)=O)cc1 returned WT yeast gro inh 99.2, EBV gp42 block inactive, RBBP9 inhibitor inactive, 14-3-3 Bad PPI 79.4[fluorescence artefact?], eIF4E 4G PPI 77.6[fluorescence artefact?] and p47phox inh 101.0.
`CN(C)c1ncc(S(=O)(=O)c2ccc(Cl)cc2)c(-c2ccc(Cl)cc2Cl)n1` gave WT yeast gro inh 66.4, EBV gp42 block inactive, RBBP9 inhibitor inactive, 14-3-3 Bad PPI inactive, eIF4E 4G PPI inactive and p47phox inh inactive.
`S=C(Nc1ccc(Nc2ccccc2)cc1)Nc1ccccn1` gave WT yeast gro inh 80.9, EBV gp42 block inactive, RBBP9 inhibitor inactive, 14-3-3 Bad PPI inactive, eIF4E 4G PPI inactive and p47phox inh inactive.
`O=C(Nc1ccc(Cl)cc1)Nc1nnc(-c2ccncc2)s1` gave WT yeast gro inh inactive, EBV gp42 block 77, RBBP9 inhibitor inactive, 14-3-3 Bad PPI inactive, eIF4E 4G PPI inactive and p47phox inh inactive.
